Test system: Fibroblast
Experiment: Multiplex assay against human fibroblast
Format: toxicity, cell-based
Summary of the method: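 Compound was added to live cells that had been stained at seeding with Hoechst33342, BioTracker Green Microtubule Cytoskeleton Dye, MitoTracker Red and Annexin V Alexa Fluor 680, and imaging followed on a CQ1 microscope at 37°C and 5% CO2. CellPathfinder machine-learning gating divided cells into Hoechst high-intensity objects or normal cells, normal cells into healthy, pyknosed or fragmented nuclei, and pyknosed cells into mitotic or apoptotic. Tubulin, mitochondrial-mass and membrane-permeability phenotypes are per cents of healthy-nucleus cells.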

[1] = 12 h, 1 µM, compound concentration 1 uM, replicate 1
[2] = 12 h, 1 µM, compound concentration 1 uM, replicate 2
[3] = 12 h, 10 µM, compound concentration 10 uM, replicate 1
[4] = 12 h, 10 µM, compound concentration 10 uM, replicate 2
[5] = 24 h, 1 µM, compound concentration 1 uM, replicate 1
[6] = 24 h, 1 µM, compound concentration 1 uM, replicate 2
[7] = 24 h, 10 µM, compound concentration 10 uM, replicate 1
[8] = 24 h, 10 µM, compound concentration 10 uM, replicate 2
[9] = 48 h, 1 µM, compound concentration 1 uM, replicate 1
[10] = 48 h, 1 µM, compound concentration 1 uM, replicate 2
[11] = 48 h, 10 µM, compound concentration 10 uM, replicate 1
[12] = 48 h, 10 µM, compound concentration 10 uM, replicate 2

CC(C)OC(=O)N1CCC(Oc2ncnc3c2cnn3-c2ccc(S(C)(=O)=O)cc2F)CC1
Population Apoptotic (%) [1]: 64%
Population Fragmented Nuclei (%) [1]: 27%
Population Healthy Nuclei (%) [1]: 50%
Population Hoechst High Intensity Objects (%) [1]: 13%
Population Membrane Permeable-Phenotype (%) [1]: 27%
Population Mitochondria Different-Phenotype (%) [1]: 0%
Population Mitotic Cells (%) [1]: 35%
Population Normal (%) [1]: 86%
Population Pyknosed Nuclei (%) [1]: 22%
Population Tubulin-Different-Phenotype (%) [1]: 24%
Total Cell Count [1]: 86
Population Apoptotic (%) [2]: 33%
Population Fragmented Nuclei (%) [2]: 5%
Population Healthy Nuclei (%) [2]: 91%
Population Hoechst High Intensity Objects (%) [2]: 7%
Population Membrane Permeable-Phenotype (%) [2]: 4%
Population Mitochondria Different-Phenotype (%) [2]: 8%
Population Mitotic Cells (%) [2]: 66%
Population Normal (%) [2]: 92%
Population Pyknosed Nuclei (%) [2]: 3%
Population Tubulin-Different-Phenotype (%) [2]: 7%
Total Cell Count [2]: 97
Population Apoptotic (%) [3]: 58%
Population Fragmented Nuclei (%) [3]: 21%
Population Healthy Nuclei (%) [3]: 43%
Population Hoechst High Intensity Objects (%) [3]: 10%
Population Membrane Permeable-Phenotype (%) [3]: 17%
Population Mitochondria Different-Phenotype (%) [3]: 22%
Population Mitotic Cells (%) [3]: 41%
Population Normal (%) [3]: 89%
Population Pyknosed Nuclei (%) [3]: 34%
Population Tubulin-Different-Phenotype (%) [3]: 58%
Total Cell Count [3]: 164
Population Apoptotic (%) [4]: 18%
Population Fragmented Nuclei (%) [4]: 5%
Population Healthy Nuclei (%) [4]: 77%
Population Hoechst High Intensity Objects (%) [4]: 6%
Population Membrane Permeable-Phenotype (%) [4]: 0%
Population Mitochondria Different-Phenotype (%) [4]: 5%
Population Mitotic Cells (%) [4]: 81%
Population Normal (%) [4]: 93%
Population Pyknosed Nuclei (%) [4]: 16%
Population Tubulin-Different-Phenotype (%) [4]: 28%
Total Cell Count [4]: 72
Population Apoptotic (%) [5]: 66%
Population Fragmented Nuclei (%) [5]: 20%
Population Healthy Nuclei (%) [5]: 58%
Population Hoechst High Intensity Objects (%) [5]: 13%
Population Membrane Permeable-Phenotype (%) [5]: 33%
Population Mitochondria Different-Phenotype (%) [5]: 4%
Population Mitotic Cells (%) [5]: 33%
Population Normal (%) [5]: 86%
Population Pyknosed Nuclei (%) [5]: 20%
Population Tubulin-Different-Phenotype (%) [5]: 45%
Total Cell Count [5]: 83
Population Apoptotic (%) [6]: 50%
Population Fragmented Nuclei (%) [6]: 4%
Population Healthy Nuclei (%) [6]: 86%
Population Hoechst High Intensity Objects (%) [6]: 2%
Population Membrane Permeable-Phenotype (%) [6]: 5%
Population Mitotic Cells (%) [6]: 50%
Population Normal (%) [6]: 97%
Population Pyknosed Nuclei (%) [6]: 8%
Population Tubulin-Different-Phenotype (%) [6]: 9%
Total Cell Count [6]: 116
Population Apoptotic (%) [7]: 43%
Population Fragmented Nuclei (%) [7]: 24%
Population Healthy Nuclei (%) [7]: 48%
Population Hoechst High Intensity Objects (%) [7]: 12%
Population Membrane Permeable-Phenotype (%) [7]: 30%
Population Mitochondria Different-Phenotype (%) [7]: 16%
Population Mitotic Cells (%) [7]: 56%
Population Normal (%) [7]: 87%
Population Pyknosed Nuclei (%) [7]: 27%
Population Tubulin-Different-Phenotype (%) [7]: 72%
Total Cell Count [7]: 156
Population Apoptotic (%) [8]: 33%
Population Fragmented Nuclei (%) [8]: 5%
Population Healthy Nuclei (%) [8]: 87%
Population Hoechst High Intensity Objects (%) [8]: 2%
Population Membrane Permeable-Phenotype (%) [8]: 1%
Population Mitochondria Different-Phenotype (%) [8]: 2%
Population Mitotic Cells (%) [8]: 66%
Population Normal (%) [8]: 97%
Population Pyknosed Nuclei (%) [8]: 6%
Population Tubulin-Different-Phenotype (%) [8]: 31%
Total Cell Count [8]: 93
Population Apoptotic (%) [9]: 77%
Population Fragmented Nuclei (%) [9]: 35%
Population Healthy Nuclei (%) [9]: 52%
Population Hoechst High Intensity Objects (%) [9]: 25%
Population Membrane Permeable-Phenotype (%) [9]: 28%
Population Mitochondria Different-Phenotype (%) [9]: 0%
Population Mitotic Cells (%) [9]: 22%
Population Normal (%) [9]: 74%
Population Pyknosed Nuclei (%) [9]: 12%
Population Tubulin-Different-Phenotype (%) [9]: 35%
Total Cell Count [9]: 99
Population Apoptotic (%) [10]: 0%
Population Fragmented Nuclei (%) [10]: 25%
Population Healthy Nuclei (%) [10]: 74%
Population Hoechst High Intensity Objects (%) [10]: 13%
Population Membrane Permeable-Phenotype (%) [10]: 31%
Population Mitochondria Different-Phenotype (%) [10]: 2%
Population Mitotic Cells (%) [10]: 0%
Population Normal (%) [10]: 86%
Population Pyknosed Nuclei (%) [10]: 0%
Population Tubulin-Different-Phenotype (%) [10]: 44%
Total Cell Count [10]: 73
Population Apoptotic (%) [11]: 46%
Population Fragmented Nuclei (%) [11]: 24%
Population Healthy Nuclei (%) [11]: 51%
Population Hoechst High Intensity Objects (%) [11]: 17%
Population Membrane Permeable-Phenotype (%) [11]: 29%
Population Mitochondria Different-Phenotype (%) [11]: 14%
Population Mitotic Cells (%) [11]: 53%
Population Normal (%) [11]: 82%
Population Pyknosed Nuclei (%) [11]: 23%
Population Tubulin-Different-Phenotype (%) [11]: 73%
Total Cell Count [11]: 143
Population Apoptotic (%) [12]: 66%
Population Fragmented Nuclei (%) [12]: 22%
Population Healthy Nuclei (%) [12]: 73%
Population Hoechst High Intensity Objects (%) [12]: 7%
Population Membrane Permeable-Phenotype (%) [12]: 14%
Population Mitochondria Different-Phenotype (%) [12]: 4%
Population Mitotic Cells (%) [12]: 33%
Population Normal (%) [12]: 92%
Population Pyknosed Nuclei (%) [12]: 3%
Population Tubulin-Different-Phenotype (%) [12]: 44%
Total Cell Count [12]: 99

CC(C)NC(=O)N1CC[C@H](NC2=Nc3cc(F)ccc3N(CC(F)F)c3ccc(Cl)cc32)C1
Population Apoptotic (%) [1]: 68%
Population Fragmented Nuclei (%) [1]: 27%
Population Healthy Nuclei (%) [1]: 30%
Population Hoechst High Intensity Objects (%) [1]: 12%
Population Membrane Permeable-Phenotype (%) [1]: 4%
Population Mitochondria Different-Phenotype (%) [1]: 4%
Population Mitotic Cells (%) [1]: 31%
Population Normal (%) [1]: 87%
Population Pyknosed Nuclei (%) [1]: 42%
Population Tubulin-Different-Phenotype (%) [1]: 14%
Total Cell Count [1]: 79
Population Apoptotic (%) [2]: 33%
Population Fragmented Nuclei (%) [2]: 5%
Population Healthy Nuclei (%) [2]: 89%
Population Hoechst High Intensity Objects (%) [2]: 9%
Population Mitochondria Different-Phenotype (%) [2]: 18%
Population Mitotic Cells (%) [2]: 66%
Population Normal (%) [2]: 90%
Population Pyknosed Nuclei (%) [2]: 5%
Total Cell Count [2]: 293
Population Apoptotic (%) [3]: 70%
Population Fragmented Nuclei (%) [3]: 29%
Population Healthy Nuclei (%) [3]: 40%
Population Hoechst High Intensity Objects (%) [3]: 13%
Population Membrane Permeable-Phenotype (%) [3]: 8%
Population Mitochondria Different-Phenotype (%) [3]: 21%
Population Mitotic Cells (%) [3]: 29%
Population Normal (%) [3]: 86%
Population Pyknosed Nuclei (%) [3]: 29%
Population Tubulin-Different-Phenotype (%) [3]: 89%
Total Cell Count [3]: 160
Population Apoptotic (%) [4]: 0%
Population Fragmented Nuclei (%) [4]: 6%
Population Healthy Nuclei (%) [4]: 81%
Population Membrane Permeable-Phenotype (%) [4]: 13%
Population Mitochondria Different-Phenotype (%) [4]: 63%
Population Mitotic Cells (%) [4]: 100%
Population Pyknosed Nuclei (%) [4]: 11%
Population Tubulin-Different-Phenotype (%) [4]: 58%
Total Cell Count [4]: 62
Population Apoptotic (%) [5]: 62%
Population Fragmented Nuclei (%) [5]: 21%
Population Healthy Nuclei (%) [5]: 40%
Population Hoechst High Intensity Objects (%) [5]: 9%
Population Membrane Permeable-Phenotype (%) [5]: 25%
Population Mitochondria Different-Phenotype (%) [5]: 6%
Population Mitotic Cells (%) [5]: 37%
Population Normal (%) [5]: 90%
Population Pyknosed Nuclei (%) [5]: 38%
Population Tubulin-Different-Phenotype (%) [5]: 22%
Total Cell Count [5]: 84
Population Apoptotic (%) [6]: 50%
Population Fragmented Nuclei (%) [6]: 5%
Population Healthy Nuclei (%) [6]: 88%
Population Hoechst High Intensity Objects (%) [6]: 6%
Population Membrane Permeable-Phenotype (%) [6]: 6%
Population Mitochondria Different-Phenotype (%) [6]: 19%
Population Mitotic Cells (%) [6]: 50%
Population Normal (%) [6]: 93%
Population Pyknosed Nuclei (%) [6]: 5%
Population Tubulin-Different-Phenotype (%) [6]: 9%
Total Cell Count [6]: 281
Population Apoptotic (%) [7]: 64%
Population Fragmented Nuclei (%) [7]: 32%
Population Healthy Nuclei (%) [7]: 45%
Population Hoechst High Intensity Objects (%) [7]: 13%
Population Membrane Permeable-Phenotype (%) [7]: 10%
Population Mitochondria Different-Phenotype (%) [7]: 46%
Population Mitotic Cells (%) [7]: 35%
Population Normal (%) [7]: 86%
Population Pyknosed Nuclei (%) [7]: 21%
Population Tubulin-Different-Phenotype (%) [7]: 92%
Total Cell Count [7]: 163
Population Apoptotic (%) [8]: 83%
Population Fragmented Nuclei (%) [8]: 13%
Population Healthy Nuclei (%) [8]: 73%
Population Hoechst High Intensity Objects (%) [8]: 10%
Population Membrane Permeable-Phenotype (%) [8]: 6%
Population Mitochondria Different-Phenotype (%) [8]: 57%
Population Mitotic Cells (%) [8]: 16%
Population Normal (%) [8]: 90%
Population Pyknosed Nuclei (%) [8]: 13%
Population Tubulin-Different-Phenotype (%) [8]: 51%
Total Cell Count [8]: 75
Population Apoptotic (%) [9]: 52%
Population Fragmented Nuclei (%) [9]: 17%
Population Healthy Nuclei (%) [9]: 58%
Population Hoechst High Intensity Objects (%) [9]: 12%
Population Membrane Permeable-Phenotype (%) [9]: 23%
Population Mitochondria Different-Phenotype (%) [9]: 2%
Population Mitotic Cells (%) [9]: 47%
Population Normal (%) [9]: 87%
Population Pyknosed Nuclei (%) [9]: 23%
Population Tubulin-Different-Phenotype (%) [9]: 20%
Total Cell Count [9]: 83
Population Apoptotic (%) [10]: 33%
Population Fragmented Nuclei (%) [10]: 37%
Population Healthy Nuclei (%) [10]: 59%
Population Hoechst High Intensity Objects (%) [10]: 25%
Population Mitochondria Different-Phenotype (%) [10]: 3%
Population Mitotic Cells (%) [10]: 66%
Population Normal (%) [10]: 74%
Population Pyknosed Nuclei (%) [10]: 3%
Population Tubulin-Different-Phenotype (%) [10]: 33%
Total Cell Count [10]: 126
Population Apoptotic (%) [11]: 62%
Population Fragmented Nuclei (%) [11]: 41%
Population Healthy Nuclei (%) [11]: 48%
Population Hoechst High Intensity Objects (%) [11]: 20%
Population Membrane Permeable-Phenotype (%) [11]: 15%
Population Mitochondria Different-Phenotype (%) [11]: 21%
Population Mitotic Cells (%) [11]: 37%
Population Normal (%) [11]: 80%
Population Pyknosed Nuclei (%) [11]: 10%
Population Tubulin-Different-Phenotype (%) [11]: 90%
Total Cell Count [11]: 190
Population Apoptotic (%) [12]: 100%
Population Fragmented Nuclei (%) [12]: 24%
Population Healthy Nuclei (%) [12]: 74%
Population Hoechst High Intensity Objects (%) [12]: 7%
Population Membrane Permeable-Phenotype (%) [12]: 6%
Population Mitochondria Different-Phenotype (%) [12]: 1%
Population Mitotic Cells (%) [12]: 0%
Population Normal (%) [12]: 92%
Population Pyknosed Nuclei (%) [12]: 1%
Population Tubulin-Different-Phenotype (%) [12]: 56%
Total Cell Count [12]: 88
